The test system of data set [1] is recombinant SNAP25. Description: Binding of SNAP25 to ECM array. Set-up: species or system human. Conditions: recombinant SNAP25 1/200, overnight 4°C, A488 anti-SNAP25 detection. In short, it runs like this:
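Array slide of ECM proteins (collagens I, III, IV, V, VI, fibronectin, laminin, vitronectin, tropoelastin) washed in PBS and PBST, then blocked 1 h at room temperature in 5% BSA/5% FBS in PBST. Human recombinant SNAP25 was applied at 1/200 in 1/5-diluted blocking buffer overnight at 4°C. Bound protein was detected with A488 anti-SNAP25 at 1/200 overnight at 4°C, then imaged by fluorescence in the green channel.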

Data set [2] has as its target recombinant SNAP25. Description: Surface plasmon resonance, immobilized SNAP25. Type of data set: binding, human. Conditions: read-out: KD (estimative), SPR; one-to-one model, SNAP25 via His-Tag/Ni-NTA, collagen 20μg/ml, 20 °C, OpenSPR. In short, it runs like this:
(§1)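 SPR was run at 20 °C on an NTA sensor chip conditioned with 10 mM HCl, 200 mM imidazole and EDTA, then activated with 40 mM NiCl₂. His-tagged ligand was captured on channel 2 only: human recombinant SNAP25 at 150 µg/mL, or the control mouse M-CSF (28 kDa, 9-His) at 10 µg/mL. Collagen V or VI at 20 µg/ml in PBS flowed through both channels at 20 µl/min. Data were fitted to a one-to-one model.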

The test system of data set [3] is U87MG cells. The data set can be described thus: U87MG cell culture on collagens V and VI, morphology. Type of data set: cell-based. Conditions: versus plastic (colonies); 5μg/cm^2 collagen coating. The procedure, abridged: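 Plates were coated for 1 h at room temperature with bovine collagen VI or human collagen V (5 µg/cm², from 50 µg/ml in 500 mM acetic acid) and washed twice with PBS. U87MG cells were seeded and grown 24 h, then given fresh medium for another 48 h. Cells were fixed in 4% PFA, blocked, DAPI-stained and imaged by fluorescence microscopy.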

Data set [4] deals with control protein (recombinant mouse macrophage colony-stimulating factor (M-CSF)). Description: Surface plasmon resonance, control protein. Conditions: control protein of similar molecular weight, immobilized in the same way, 20 °C. Type of data set: binding. In short, it runs like this:
as §1

For data set [5], the system named is recombinant SNAP25. Description: ELISA binding to SNAP25-coated plates. Set-up: species or system human. Conditions: plates coated with recombinant SNAP25, FAM-labeled peptide. On the technique in general: In an ELISA, binding on a coated surface is turned into a signal by an enzyme label.
Data set [6] concerns HEK293T cells. The data set can be described thus: Photodynamic cytotoxicity. Conditions: 3μM conjugate, 30 min, 3 washes, 690nm laser 10 J/cm^2 (160 mW/cm^2), 24 h, MTS. Type of data set: cell-based. In short, it runs like this: (§2)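 Cells (30.000/well) were attached overnight, then exposed 30 min to peptide–verteporfin conjugates at 3 µM final. Wells were washed 3× with full medium and refreshed. Irradiation used a 690 nm laser, 10 J/cm² at 160 mW/cm². After 24 h further culture, viability was measured by MTS/PMS (2 h, 37 °C, 5% CO₂), reading absorbance at 492 nm.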

Data set [7] concerns U87MG cells. Description: Photodynamic cytotoxicity. Type of data set: cell-based, human. Conditions: 24 h, MTS. The procedure, abridged:
as §2

Data set [8] deals with SK-N-AS cells. Description: Photodynamic cytotoxicity. Type of data set: cell-based. Conditions: 3μM conjugate, 30 min, 3 washes, 690nm laser 10 J/cm^2 (160 mW/cm^2), 24 h, MTS. The procedure, abridged: as §2
For data set [9], the system named is LN229 cells. Description: Photodynamic cytotoxicity. Conditions: 3μM conjugate, 30 min, 3 washes, 690nm laser 10 J/cm^2 (160 mW/cm^2), 24 h, MTS. Type of data set: cell-based. The procedure, abridged: as §2
Data set [10] addresses human recombinant SNAP25 (Homo sapiens, UniProt P60880). Description: Quartz crystal microbalance binding to SNAP25. The procedure, abridged:
(§3)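 The 5 MHz Cr/Au quartz crystal was cleaned with isopropanol, ethanol and water. It was treated with 20 mM mercaptopropanesulfonate in 10 mM H₂SO₄ for 30 min, then with 10 µM (monomer) poly(allylamine hydrochloride) at pH 8 for 10 min. Human recombinant SNAP25 or BSA was deposited at 0.01 mg/mL for 10 min. After a baseline in 500 µL PBS, 50 µL of 300 µM peptide stock in PBS was added and mass change recorded.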

A short description of data set [11]: Quartz crystal microbalance, PAH control layer. Type of data set: binding. Conditions: label-free, peptide 30μM final in PBS.
Data set [12] relates to AD brain vasculature. Conditions: ref [9], cited from earlier work.
The test system of data set [13] is U87MG cells. The data set can be described thus: Viability without laser irradiation. In kind it is cell-based. Conditions: up to 30μM, 30 min at 37°C, no laser irradiation, 24 h, MTS.
Data set [14] can be described thus: Quartz crystal microbalance, PAH-BSA control multilayer. In kind it is binding. Conditions: label-free, peptide 30μM final in PBS. The procedure, abridged:
as §3

Data set [15] deals with adhesion of U87MG cells to collagen VI. The data set can be described thus: U87MG adhesion to collagen VI-coated plates. Type of data set: cell-based. Conditions: CES 30μM, 24 h, then 48 h, DAPI nuclei count. In short, it runs like this:
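Wells were coated with collagen VI (5 µg/cm² from 50 µg/ml in 500 mM acetic acid) for 1 h at room temperature, then washed with PBS. U87MG cells were seeded with or without anti-SNAP25 antibody (5 µg/mL) or 30 µM test peptide. Medium was changed at 24 h and culture continued 48 h. Cells were fixed in 4% PFA, blocked and DAPI-stained, and nuclei were counted per image area (1.2 mm²).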

The subject of data set [16] is connective tissue growth factor (CTGF) bound to the vascular extracellular matrix. Conditions: ref [9]; cited from earlier work.
Data set [17] deals with Casein. Description: ELISA binding to casein-coated plates. Conditions: plates coated with Casein, FAM-labeled peptide.
Data set [18] relates to intracranial U87MG glioblastoma. The data set can be described thus: In vivo homing, intracranial U87MG glioblastoma. Details: species or system mice (female athymic nude), human U87MG xenograft. Conditions: 30 nmoles i.v., 60 min circulation. In short, it runs like this:
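Tumors were induced in female athymic nude mice by intracranial injection of 3×10^5 U87MG cells into the right striatum (2 mm lateral, 2 mm posterior to bregma, 2.5 mm deep) and grown 9 days. Mice received FAM-labelled peptide, 30 nmol in PBS i.v., for 60 min, then PBS perfusion, 4% PFA fixation, sucrose and OCT. 10 µm sections were stained without permeabilization for FAM with CD31 or SNAP25. n=3.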

In data set [19] the test system is MCF10CA1a tumors. Description: In vivo homing, orthotopic MCF10CA1a breast tumors. Set-up: species or system athymic nude mice, human triple-negative breast cancer cells. Conditions: 30 nmoles i.v., 60 min circulation, n=3. The procedure, abridged: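 Orthotopic breast tumors: athymic nude mice were given 2×10^6 MCF10CA1a cells in PBS into the mammary gland and used 14 days later. FAM-labelled peptide (30 nmol in PBS) was injected i.v. and circulated 60 min, followed by PBS perfusion, overnight 4% PFA fixation, sucrose and OCT embedding. 10 µm sections were immunostained for FAM without permeabilization. n=3.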

Data set [20] deals with WT-GBM tumors. The data set can be described thus: In vivo homing, WT-GBM glioblastoma model. Details: species or system mice (Fox/Nu). Conditions: 30 nmoles i.v., 60 min circulation, n=3. In short, it runs like this: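 Fox/Nu mice received 7×10^5 WT-GBM cells stereotactically into the right striatum and were used 6-7 days later. FAM-labelled peptide (30 nmol in PBS) was given i.v. and circulated 60 min. Mice were perfused intracardially with PBS, and organs were fixed in 4% PFA pH 7.4 overnight, sucrose-cryoprotected and OCT-embedded. 10 µm sections were stained without permeabilization for FAM and CD31 (primary 1/100 overnight 4°C; secondary 1/200). n=3.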

Data set [21] relates to healthy brain. The data set can be described thus: In vivo homing, healthy brain. Details: species or system mice. Conditions: 30 nmoles i.v., 60 min circulation, n=3. The procedure, abridged:
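Healthy (non-tumor) mice received FAM-labelled peptide, 30 nmol i.v. in PBS, for 60 min. Mice were perfused with PBS, and brains were fixed in 4% PFA, cryoprotected in sucrose and embedded in OCT. Sections were stained without permeabilization for FAM and SNAP25 (primary 1/100 overnight at 4°C, secondary 1/200). n=3.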

Bridge positions count the residues as written; N and C are the ends. Peptide text beside a SMILES is read from it.

Sequence of human recombinant SNAP25 (P60880 whole entry): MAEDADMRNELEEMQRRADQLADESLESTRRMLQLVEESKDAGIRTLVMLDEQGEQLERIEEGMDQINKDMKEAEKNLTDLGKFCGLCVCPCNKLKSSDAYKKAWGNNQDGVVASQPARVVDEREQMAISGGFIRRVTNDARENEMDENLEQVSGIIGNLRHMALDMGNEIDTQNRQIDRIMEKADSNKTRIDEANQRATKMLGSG

collagen IV: ECM protein on array: the “binding of SNAP25 to ECM proteins, array” value in data set [1] was “non-binding”.

Regarding “collagen V: Human type V Collagen-Lyophilized (Southern Biotech, Cat # 1270–01)”, the dissociation constant Kd in data set [2] is 7200 nM. Besides, the “U87MG growth morphology on collagen-coated plates” value in data set [3] was “formed monolayers and presented particles attached to the plate”. Besides, the “binding to control protein, SPR” value in data set [4] was “no binding”. Further, in data set [1], the “binding of SNAP25 to ECM proteins, array” value was “binding of SNAP25 to collagens V and VI”.

Take “FAM-iRGD: FAM-labeled iRGD, another peptide with similar molecular weight and isoelectric point [reference compound]”: in data set [5], the “binding to SNAP25, ELISA” value is “did not bind to SNAP25”.

Turning to collagen III: ECM protein on array, in data set [1], the “binding of SNAP25 to ECM proteins, array” value is recorded as “non-binding”.

As to “collagen VI: Bovine Type VI Collagen-Solution (Southern Biotech Cat # 1300–02S)”, the Kd in data set [2] was 15 nM. Also, in [3], the “U87MG growth morphology on collagen-coated plates” value was “formed monolayers and presented particles attached to the plate”. Also, the “binding to control protein, SPR” value in data set [4] is reported as “no binding”. Also, the “binding of SNAP25 to ECM proteins, array” value in [1] is “binding of SNAP25 to collagens V and VI”.

Regarding “Vert-Ahx-CESPLLSEC-NH2 (disulfide) [CES-V]”, the “toxicity, irradiated, HEK293T” value in data set [6] is “no toxicity”. Moreover, the “toxicity, irradiated, U87MG” value in [7] (3μM conjugate, 30 min, 3 washes, 690nm laser 10 J/cm^2 (160 mW/cm^2)) was “significant toxicity”. Moreover, the “difference in toxicity between irradiated CES-V and irradiated CtrlPep-V” value in data set [7] (3μM, 690nm laser, compared across U87MG, LN229, SK-N-AS, HEK293T) is on record as “only reached significance for U87MG”. The “toxicity, irradiated, SK-N-AS” value in data set [8] is on record as “no toxicity”. The “toxicity, irradiated, LN229” value in data set [9] is recorded as “significant toxicity”.

With `CC(=O)N[C@H]1CSSC[C@@H](C(N)=O)NC(=O)[C@H](CCC(=O)O)NC(=O)[C@H](CO)NC(=O)[C@H](CC(C)C)NC(=O)[C@H](CC(C)C)NC(=O)[C@@H]2CCCN2C(=O)[C@H](CO)NC(=O)[C@H](CCC(=O)O)NC1=O` [CES] (Ac-CESPLLSEC-NH2; disulfide 1-9), the equilibrium dissociation constant (Kd) in data set [10] came out at 24 nM. For the same compound, the “dissociation rate upon washing with PBS, QCM” value in [10] (SNAP25 on PAH layer, washing with PBS) is on record as “slow dissociation rate”. Further, in [11], the “binding to control layer PAH, QCM” value is “did not bind to the control layers”. In addition, the “homing to blood vessels of AD brain” value in [12] (genetically modified mouse AD model, in vivo phage library screen, will be reported elsewhere) is on record as “specifically accumulates (homes) in the blood vessels of AD brain”. For the same compound, the “cytotoxicity of peptide alone, U87MG” value in data set [13] is recorded as “did not elicit cytotoxicity”. Besides, the “binding to control multilayer PAH-BSA, QCM” value in data set [14] is on record as “did not bind to the control layers”. Besides, the “effect on adhesion of U87MG cells to collagen VI-coated plates” value in data set [15] was “affected the adhesion of U87MG cells to collagen VI-coated plates”.

On to CDAGRKQKC [reference compound], for which the “recognition of AD brain vasculature” value in data set [12] (mouse AD model) was “recognize the vasculature of AD brain very early in the development of the disease”. For the same compound, the “target molecule (receptor)” value in data set [16] is “connective tissue growth factor (CTGF) bound to the vascular extracellular matrix”.

“FAM-Ahx-CESPLLSEC-NH2 (disulfide) [FAM-CES]”: in data set [17], the “binding to Casein, ELISA” value is recorded as “not to Casein”. In addition, the “co-distribution with blood vessel marker CD31 in U87MG tumor” value in data set [18] (n=3, FAM/CD31 immunostaining) was “co-distributing with the blood vessel marker CD31”. In addition, the “colocalization with SNAP25 in U87MG tumors” value in data set [18] (n=3, FAM/SNAP25 immunostaining) is “apparent colocalization with SNAP25 in U87MG tumors”. Also, in data set [19], the “tumor homing, orthotopic breast cancer” value is “no tumor homing”. Moreover, the “binding to SNAP25, ELISA” value in data set [5] was “bound to SNAP25”. Moreover, in data set [20], the “colocalization with CD31 in WT-GBM” value is “showed colocalization with CD31” and the “homing to WT-GBM tumors” value is recorded as “targeted WT-GBM tumors”. For the same compound, in data set [21], the “homing to healthy brain” value was “no homing to healthy brain”.

On to collagen I: ECM protein on array, for which, in [1], the “binding of SNAP25 to ECM proteins, array” value is listed as “non-binding”.

The term Kd denotes a measure of binding affinity in units of concentration.

Values taken from PMC11429891 (bioRxiv, 2024).
